Assay outcomes from PubChem.
KDM4C inh: KDM4C (human) demethylase inhibition | Q9H3R0 | GST-KDM4C 2-372, H3K9me3 peptide, LANCE TR-FRET | actives 0.15% (n = 96,000) | inhibition, % at 12.5 µM;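 active = mean replicate inhibition above about 25%, with at least 55% of replicates also reaching it, limit read from the data, passing the limit was not always enough; inconclusive = only one of those two conditions met; inactive = neither condition met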
Target sequence (Q9H3R0 2-372 limits assumed): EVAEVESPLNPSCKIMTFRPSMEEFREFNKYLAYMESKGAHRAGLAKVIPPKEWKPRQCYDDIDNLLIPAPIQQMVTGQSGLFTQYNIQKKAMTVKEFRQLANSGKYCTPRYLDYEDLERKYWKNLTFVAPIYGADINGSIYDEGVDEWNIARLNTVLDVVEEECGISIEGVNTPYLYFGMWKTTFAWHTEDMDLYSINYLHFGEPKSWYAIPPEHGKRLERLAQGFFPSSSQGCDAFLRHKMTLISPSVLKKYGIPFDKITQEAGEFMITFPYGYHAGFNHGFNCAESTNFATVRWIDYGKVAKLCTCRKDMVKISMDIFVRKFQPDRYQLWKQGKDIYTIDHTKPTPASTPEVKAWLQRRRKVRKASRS
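material = GST-tagged GASC-1 (JMJD2C) catalytic fragment, aa 2-372 | amount = enzyme final amount 10 nM | medium = HEPES buffer, pH 7.5, plus ascorbate | also added = H3K9me3 peptide substrate, Fe(II), 2-oxoglutarate | dosing = single dose | times = 30 min demethylation and 1 h detection at room temperature | detection = LANCE TR-FRET | read-out basis = Fall in 671/618 emission ratio as inhibition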
IDH1 R132H inh: IDH1 R132H (human) inhibition; inhibition, % at 10 µM; AID 624101; IDH1 R132H reductase, diaphorase/resazurin fluorescence, 60 min; O75874; actives 0.18% (n = 70,000); in the data active = inhibition above about 34%; inconclusive = no clear call, values can overlap the other calls; inactive = below about 11%;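 also: 0% = DMSO and 100% = no enzyme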
T cruzi growth-1: T. cruzi proliferation inhibition. T. cruzi beta-gal in NIH3T3, GalScreen luminescence, 90 h. inhibition, % at 8.34 µM. actives 5.9% (n = 77,000). AID 624255;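 active = mean inhibition above about 93%, with at least 55% of replicates each passing it, limit read from the data, passing the limit was not always enough; inconclusive = only one of those two conditions holds; inactive = neither condition holds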
Pf Dd2 growth: blocks growth of Plasmodium falciparum Dd2 parasites; P. falciparum Dd2 growth, SYBR Green, 72 h; active compounds read low; activity change, % at 10 µM; actives 2.3% (n = 94,000); in the data active = activity change below about -80%; inconclusive = no clear call, values can overlap the other calls
T cruzi growth-2: blocks T. cruzi growth in NIH3T3 host cells; T. cruzi beta-gal in NIH3T3, GalScreen luminescence, 90 h; actives 72% (n = 5,600); inhibition, % at 8.35 µM; AID 651739; shares compounds with T cruzi growth-1;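 active = mean replicate inhibition above about 95% and at least 55% of replicates individually reaching it, limit read from the data; inconclusive = only one of the two criteria is met; inactive = neither criterion is met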
T cruzi growth-3: inhibitors of T. cruzi proliferation; shares compounds with T cruzi growth-1; inhibition, % at 2.09 µM; AID 651740; actives 21% (n = 5,600); T. cruzi beta-gal in NIH3T3, GalScreen luminescence, 90 h;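 active = mean inhibition above about 95%, with at least 55% of replicates also reaching it, limit read from the data; inconclusive = meets just one of the two conditions; inactive = meets neither condition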;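 also: plate controls were neutral control median for no effect and positive control median for full effect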
NIH3T3 tox: NIH/3T3 (mouse) viability loss; shares compounds with T cruzi growth-1; NIH/3T3 viability, CellTiter-Glo ATP luminescence, 90 h; cytotoxicity (signal decrease), % at 8.35 µM; actives 14% (n = 5,600);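 active = mean signal decrease across replicates above about 35% based on untreated-well scatter, with enough replicates individually passing, limit read from the data; inconclusive = no rule stated though some were filed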;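 also: 0% = median of neutral control wells and 100% = median of positive control wells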
NIH3T3 tox 2: NIH/3T3 (mouse) viability loss. shares compounds with T cruzi growth-1. NIH/3T3 viability, CellTiter-Glo ATP luminescence, 90 h. inhibition, % at 24.9 µM. actives 56% (n = 5,600). AID 651744;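 active = mean loss of cell viability signal at or above a set limit, and enough replicates individually reaching it; inconclusive = meets only the mean limit or only the replicate share; inactive = meets neither condition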;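 also: 0% = median of neutral control wells and 100% = median of positive control wells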
* hit, by the source's call; ? = inconclusive; nt = not tested or not shown; + = active, no number; ! = a repeat was not active. A selection: hits, their analogues and other compounds. The true share with any hit is near 5.8%.

SMILES | KDM4C inh | IDH1 R132H inh | T cruzi growth-1 | Pf Dd2 growth | T cruzi growth-2 | T cruzi growth-3 | NIH3T3 tox | NIH3T3 tox 2
O=C(CN1CCOCC1)N1CCCCN2[C@H](CO)[C@H](c3ccc(C#Cc4ccccc4)cc3)[C@H]2C1 | 0 | nt | 98* | -11 | 96* | 25 | 11 | 67*
O=C(C[C@H]1CC[C@H]2[C@@H](COC[C@@H](O)CN2S(=O)(=O)c2ccc(Cl)cc2)O1)N[C@@H]1CCN(Cc2ccccc2)C1 | -1 | nt | 96* | -29 | ? | 71 | -11 | 0
Cc1ccc(-c2ccc([C@H]3[C@@H](CO)N4CCCCN(S(=O)(=O)c5cccc(C)c5)C[C@@H]34)cc2)cc1 | nt | nt | 85 | -46 | nt | nt | nt | nt
CC(C)CC#Cc1ccc2c(c1)O[C@@H](CN(C)CC1CC1)[C@@H](C)CN([C@@H](C)CO)S2(=O)=O | -1 | -1 | 111* | -50 | 110* | 89 | 21 | 103*
CCCNC(=O)N(C)C[C@@H]1Oc2cc(-c3cccnc3)ccc2S(=O)(=O)N([C@H](C)CO)C[C@H]1C | 0 | 2 | 10 | 30 | nt | nt | nt | nt
CCC(=O)N1CCC2(CC1)CN(C(=O)c1cnccn1)[C@H](CO)c1c2c2ccc(OC)cc2n1C | 1 | nt | nt | -8 | nt | nt | nt | nt
CC(C)NC(=O)Nc1cccc2c1O[C@H](CN(C)Cc1ccc(Oc3ccccc3)cc1)[C@@H](C)CN([C@H](C)CO)C2=O | 6 | -2 | 103* | -32 | 102* | 62 | -26 | 103*
COc1ccc(C#Cc2ccc3c(c2)[C@@H]2[C@@H](CCN2C(=O)c2cccc(F)c2)[C@@H](CO)N3)cc1 | -1 | nt | 102* | -59 | 108* | 84 | -2 | 26*
CCCN(C)C[C@@H]1Oc2cc(C#CC(C)C)ccc2S(=O)(=O)N([C@@H](C)CO)C[C@H]1C | 0 | -1 | 102* | -48 | 111* | 91 | 10 | 104*
Cc1cc(NC(=O)C(=O)NCCCN2CCOCC2)ccc1Br | nt | 0 | nt | nt | nt | nt | nt | nt
O=C(NCC[C@@H]1CC[C@@H](NC(=O)C2CCCC2)[C@H](CO)O1)c1cc(Cl)cc(Cl)c1 | -1 | 0 | nt | 3 | nt | nt | nt | nt
OC[C@H]1[C@H](c2ccc(-c3cccc(F)c3)cc2)[C@H]2CN(Cc3cncnc3)CCCCN21 | 1 | nt | 94* | -22 | 92 | -5 | 15 | 105*
O=C(c1ccncc1)N1CCCCN2[C@@H](CO)[C@H](c3ccc(C#Cc4ccccn4)cc3)[C@@H]2C1 | 1 | nt | 105* | -4 | ? | 15 | 2 | 3
C[C@H](CO)N1C[C@H](C)[C@@H](CN(C)Cc2ccc(C(F)(F)F)cc2)OCCCC[C@H](C)Oc2ccc(NC(=O)NC3CCCCC3)cc2C1=O | 0 | nt | 55 | -19 | nt | nt | nt | nt
CC(=O)Nc1cccc(NC(=O)c2cc(-c3ccccn3)nc3ccc(Br)cc23)c1 | nt | 0 | nt | nt | nt | nt | nt | nt
CCc1c(C)sc(NC(=S)NCc2cc(C)n(C)n2)c1C(=O)OC | nt | -2 | nt | nt | nt | nt | nt | nt
Cc1ccc(-c2ccc([C@@H]3[C@H]4CN(S(=O)(=O)c5cccc(C)c5)CCCCN4[C@H]3CO)cc2)cc1 | nt | nt | ? | -4 | 104* | 83 | 21 | 46*
CCc1cnc(N2[C@H](C#N)[C@@H](c3ccc(C#Cc4ccccc4F)cc3)[C@@H]2CO)s1 | -1 | nt | 100* | -53 | 100* | 107* | -25 | 85*
COCC#Cc1cnc2c(c1)C(=O)N([C@H](C)CO)C[C@@H](C)[C@H](CN(C)C(=O)C1CC1)O2 | 0 | nt | 97* | 12 | -14 | -8 | 22 | 12
CCCN(C)C[C@@H]1Oc2cc(C#CCC(C)C)ccc2S(=O)(=O)N([C@@H](C)CO)C[C@@H]1C | 0 | -1 | 108* | -26 | 110* | 110* | 14 | 104*
COc1cccc(NC(=O)N(C)C[C@H]2Oc3cc(-c4ccccc4F)ccc3S(=O)(=O)N([C@H](C)CO)C[C@@H]2C)c1 | -2 | 0 | ? | -41 | 98* | -20 | 7 | ?
C[C@@H]1CN([C@H](C)CO)C(=O)c2cc(NC(=O)Nc3ccc4c(c3)OCO4)ccc2O[C@@H]1CN(C)Cc1ccc(C(=O)Nc2ccccc2N)cc1 | 0 | nt | 63 | -78 | nt | nt | nt | nt
CC(C)(C)NS(=O)(=O)c1ccc(OCC(=O)Nc2ccc(F)c(Cl)c2)cc1 | nt | 0 | nt | nt | nt | nt | nt | nt
C[C@H]1CN([C@@H](C)CO)S(=O)(=O)c2ccc(C#CCN(C)C)cc2O[C@H]1CN(C)CC1CC1 | 3 | -1 | 110* | -39 | ? | 43 | 15 | 12
CCCC#Cc1ccc2c(c1)O[C@@H](CN(C)C(=O)c1ccncc1)[C@@H](C)CN([C@@H](C)CO)S2(=O)=O | 1 | -1 | 108* | -34 | 106* | 90 | -3 | 49*
SMILES | KDM4C inh | IDH1 R132H inh | T cruzi growth-1 | Pf Dd2 growth | T cruzi growth-2 | T cruzi growth-3 | NIH3T3 tox | NIH3T3 tox 2
Cc1ccc(S(=O)(=O)N(C)C[C@@H]2Oc3cc(C4=CCCC4)ccc3S(=O)(=O)N([C@H](C)CO)C[C@@H]2C)cc1 | 1 | -37 | nt | -71 | nt | nt | nt | nt
COc1cc(NC(=O)CSc2nc(C)cc(=O)[nH]2)c(OC)cc1Cl | nt | 0 | nt | nt | nt | nt | nt | nt
CO[C@@H](CN(C)S(=O)(=O)c1ccc(F)cc1)[C@H](C)CN([C@H](C)CO)S(=O)(=O)c1cccc(Cl)c1 | -1 | 0 | 85 | -44 | nt | nt | nt | nt
Cc1noc(C)c1S(=O)(=O)Nc1ccc2c(c1)C(=O)N([C@H](C)CO)C[C@H](C)[C@H](CN(C)Cc1ccc(C(=O)O)cc1)OCCCC[C@H](C)O2 | 1 | nt | 32 | 1 | nt | nt | nt | nt
CO[C@H]1CN(C)C(=O)c2ccc(NS(=O)(=O)c3cccc(F)c3)cc2OC[C@H](C)N(Cc2cc(F)ccc2F)C[C@H]1C | 0 | 0 | nt | -27 | nt | nt | nt | nt
C[C@H](CO)N1C[C@H](C)[C@H](CN(C)S(=O)(=O)c2cccs2)Oc2ncc(C#Cc3ccccc3)cc2C1=O | -6 | -1 | 119*! | -42 | 109* | 67 | 24 | 16
CCCNC(=O)N1[C@H](CN(C)C(C)=O)[C@H](c2ccc(C3=CCCC3)cc2)[C@@H]1CO | 3 | nt | ? | 6 | -4 | 0 | 2 | 3
